# Laboratory results as given in article PMC10798254 (Indian Journal of Nuclear Medicine : IJNM : The Official …, 2023).
# Experiments:
# [1] = test system: U87; conditions: temozolomide sensitive line; stated in methods, ref not given; cited from earlier work
# [2] = test system: LN18; conditions: temozolomide resistant line; stated in methods, ref not given; cited from earlier work
# [3] = test system: BIRADS-V breast lesions; test: 99mTc-MDM scintimammography; format: in vivo, patients
# Procedure, shortened: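 For labelling, 15–20 mCi sodium pertechnetate was added to the kit vial and made up to 1.5 ml with 0.9% NaCl. It was incubated 15–20 min, then 0.22 µm filtered. 15–20 mCi was injected i.v. under the gamma camera. Spot views (anterior/posterior and lateral prone) were taken at 10, 60 and 180 min, and uptake mean and SD calculated at each time.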
# [4] = Biodistribution and dosimetry of 177Lu-DOTA-rituximab; format: in vivo, patients
# Procedure, shortened: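 22 patients received a diagnostic administration, mean 288.6 MBq. Blood clearance, organ residence times and effective half-life were derived. Whole-body and organ (liver, spleen, kidneys, bone marrow) absorbed doses were expressed per MBq using OLINDA/EXM v2.1.1.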
# [5] = test system: papillary thyroid carcinoma; test: Empirical radioiodine therapy in papillary thyroid carcinoma; format: in vivo, patients; conditions: of 100
# Procedure, shortened: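 100 papillary thyroid carcinoma patients received 1–3 empirical radioiodine ablations and were followed from 6 months to 12 years. Histologies were classical, follicular, oncocytic, tall cell and microcarcinoma. Disease status was judged from serum thyroglobulin trend during follow-up.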
# [6] = test system: peripheral blood lymphocytes; test: Cytokinesis block micronuclei assay after therapeutic 131I; format: in vivo, patients
# Procedure, shortened: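 Blood was drawn from 18 thyroid cancer patients before and 72 hrs after a single oral therapeutic 131I dose (5.7 ± 2.1 GBq). Nine healthy volunteers served as controls. Samples were run by standard cytokinesis-block micronucleus protocol, scoring MN, NBUDs and NBR per 1000 binucleate PBLs.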
# [7] = test system: thyroid remnant; test: 131I remnant ablation in differentiated thyroid cancer; format: in vivo, patients
# [8] = test system: estrogen receptor-positive (ER+) tumors; test: Tumor localization of 99mTc-; format: in vivo
# [9] = test system: HeLa xenograft; test: In-vivo biodistribution; set-up: species or system SCID mice; conditions: mouse
# [10] = test system: HeLa cells (PDL-1); test: Cell binding; format: cell-based, human; conditions: plateau after 30 minutes
# [11] = In-vitro stability of 99mTc-glibenclamide; format: physicochemical; conditions: solution in PEG 400, ethanol, DMSO stored at 2-8 C, without lyophilization
# [12] = molecular target: T1, CXCR4 receptors (Homo sapiens, UniProt P61073); set-up: species or system patients; conditions: in vivo
# [13] = molecular target: T1, CXCR4 receptors; format: in vivo, patients
# [14] = test system: RGD binding integrins; format: in vivo, patients
# [15] = test system: kidney; test: Effect of probenecid on renal uptake of 68Ga-DOTATATE and 68Ga-PSMA11; format: in vivo, Wistar rats; conditions: control versus experimental groups
# [16] = test system: QG56 (wild-type EGFR); test: Methylene blue IC50 assay; format: cell-based; conditions: Homo sapiens, QG-56
# [17] = test system: HCC827; test: Methylene blue IC50 assay; format: cell-based; conditions: Homo sapiens
# [18] = test system: NCI-H3255; test: Methylene blue IC50 assay; format: cell-based; conditions: Homo sapiens
# [19] = test system: NCI-H1975; test: Methylene blue IC50 assay; format: cell-based; conditions: Homo sapiens
# [20] = test system: carcinoma prostate; test: Detection of metastatic disease in carcinoma prostate, PET-CT; format: in vivo, patients; conditions: for detection rate, lymph nodes: 50 patients, head-to-head; for detection rate, skeletal metastases / detection rate, soft tissue metastases: in vivo
# [21] = test system: B16F10 cells; test: Cell binding; format: cell-based; conditions: plateau after 30 minutes
# [22] = test system: melanoma tumor (B16F10); test: In-vivo biodistribution; set-up: species or system C57BL6 mice; conditions: mouse
# [23] = test system: metastatic pheochromocytoma and paraganglioma; test: I-131 MIBG therapy of metastatic pheochromocytoma and paraganglioma; format: in vivo, patients
# [24] = test system: medullary thyroid cancer; test: 131I-mIBG therapy of medullary thyroid cancer; format: in vivo, patients
# Procedure, shortened: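 131I-mIBG given as dose-adjusted intravenous infusions in 100 ml 0.9% sodium chloride by syringe pump over 3 hours, at 30.5 to 120 mCi per dose. Twenty-three therapy doses in total, 1–4 per patient.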
# [25] = test system: mCRPC with liver metastases; test: [177Lu]Lu-PSMA-617 in mCRPC with liver metastases; format: in vivo, patients
# [26] = test system: Glioblastoma multiforme; test: [64Cu]CuCl2 PET in glioblastoma multiforme; format: in vivo, patients
# [27] = molecular target: amyloid-beta (Aβ42) (Homo sapiens, UniProt P05067); test: Binding to synthetic Aβ42 peptide and molecular modeling; conditions: compared to monomeric counterparts
# [28] = test system: metastatic prostate cancer; test: 99mTc-PSMA SPECT/CT vs 68Ga-PSMA PET/CT lesion detection; format: in vivo, patients
# Procedure, shortened: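 61 male patients with metastatic prostate cancer (mean age 67 ± 7.82 years) received i.v. 99mTc-PSMA, mean 12.82 ± 1.15 mCi. Anterior and posterior whole-body images were taken at 2.0 and 4.0 h on a dual-head gamma camera (matrix 256×1024, 12 cm/min). Lesion counts were compared against 68Ga-PSMA.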
# [29] = Stability of 68Ga-FAPI till 4 hrs by ITLC; format: physicochemical
# [30] = RCP of 68Ga-FAPI over time by TLC and HPLC; format: physicochemical
# Procedure, shortened: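 Radiolabelled yield and RCP of the product were assessed by gradient HPLC and by TLC, using 0.1M sodium citrate and 50% acetonitrile as solvents. Physical appearance, pH and colour were also checked.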
# T1 sequence (P61073 whole entry): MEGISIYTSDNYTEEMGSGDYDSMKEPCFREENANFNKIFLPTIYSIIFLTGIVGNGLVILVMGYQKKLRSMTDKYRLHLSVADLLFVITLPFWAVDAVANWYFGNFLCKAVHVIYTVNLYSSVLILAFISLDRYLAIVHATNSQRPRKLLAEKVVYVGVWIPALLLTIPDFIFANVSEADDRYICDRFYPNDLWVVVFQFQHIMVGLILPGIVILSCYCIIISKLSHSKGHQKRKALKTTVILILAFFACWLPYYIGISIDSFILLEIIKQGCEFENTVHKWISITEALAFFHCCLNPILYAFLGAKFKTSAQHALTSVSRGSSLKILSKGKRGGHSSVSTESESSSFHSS
# Sequence of amyloid-beta (Aβ42) (P05067 672-713): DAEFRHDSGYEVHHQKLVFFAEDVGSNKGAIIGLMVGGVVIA
molecule,measurement,setting,value
Cn1nnc2c(C(N)=O)ncn2c1=O [temozolomide],IC50,[1],10000 to 100000 nM
same,IC50,[2],400000 to 500000 nM
DTPA-bis-methionine [^99mTc-MDM],mean Tu:Bkg ratio,"[3]; Prone Lateral, 10min",1.89 ± 0.578
same,mean Tu:Bkg ratio,"[3]; Prone Lateral, 1hr",1.95 ± 0.717
same,mean Tu:Bkg ratio,"[3]; Prone Lateral, 3hrs",2.059 ± 0.728
same,mean Tu:Bkg ratio,"[3]; anterior view, 10min",2.606 ± 0.601
same,mean Tu:Bkg ratio,"[3]; anterior view, 3hrs",3.04 ± 1.114
^177Lu-DOTA-rituximab,effective half-life,[4]; 22 patients,104.5 ± 22 h
same,mean WB radiation absorbed dose,[4]; OLINDA/EXM,0.208 ± 0.03 mGy/MBq
same,mean WB effective dose,[4]; in vivo,0.196 ± 0.05 mGy/MBq
same,"mean radiation absorbed dose, bone marrow",[4]; in vivo,0.136 ± 0.02
same,"mean radiation absorbed dose, kidneys",[4]; in vivo,1.01 ± 0.42 mGy/MBq
same,"mean radiation absorbed dose, liver",[4]; in vivo,0.613 ± 0.21 mGy/MBq
same,"mean radiation absorbed dose, spleen",[4]; in vivo,1.68 ± 2 mGy/MBq
[131IH] [radioiodine],progression post empirical therapy,[5],Fifty-two
same,regression of disease (decreasing serum thyroglobulin),[5],38 patients
same,NBUDS /1000 BN PBLs post exposure,"[6]; 72 hrs after 5.7 ± 2.1 GBq, Pre 7.4 ± 5.3, n = 18",11.9 ± 7.2
same,NBR /1000 BN PBLs post exposure,"[6]; 72 hrs after exposure, Pre 5.7 ± 4.4",14.4 ± 8.1
same,successful remnant ablation,[7]; baseline S Tg <12.3,84.1%
same,successful remnant ablation,[7]; baseline S Tg more than 12.3,21.2%
same,patients with successful ablation in a single dose,"[7]; of 383, 70.3 ± 33.6 mCi",251 patients
"CC12CCC3c4ccc(O)cc4CCC3C1CCC2(O)c1cn(CCNC(=O)CN(CCN(CCN(CC(=O)O)CC(=O)NCCn2cc(C3(O)CCC4C5CCc6cc(O)ccc6C5CCC43C)nn2)CC(=O)O)CC(=O)O)nn1 (stereo not drawn) [^99mTc[(EST)2DT], 5,8-bis(carboxymethyl)-13-(4-(3,17-dihydroxy-13-methyl-7,8,9,11,12,13,14,15,16,17-decahydro-6H-cyclopenta[α]phenanthren-17-yl)-1H-1,2,3-triazol-1-yl)-2-(2-(2-(4-(3,17-dihydroxy-13-methyl-7,8,9,11,12,13,14,15,16,17-decahydro-6H-cyclopenta[α]phenanthren-17-yl)-1H-1,2,3-triazol-1-yl)ethylamino)-2-oxoethyl)-10-oxo-2,5,8,11-tetraazatridecane-1-carboxylic acid, metal not drawn]",T/M ratio,[8]; at 2.0 hours,1.11 ± 0.34
same,increase in tumor localization,[8]; in vivo,fivefold
[^90Y]Y-CHX-A”-DTPA-Atezolizumab,retention in the tumor,[9],5.2 ± 2.5 % ID/gm
same,binding with cells,[10],~ 18 ± 3.5%
"COc1ccc(Cl)cc1C(=O)NCCc1ccc(S(=O)(=O)NC(=O)NC2CCCCC2)cc1 [GBD, Glibenclamide]",period for which solubilized drug solution was labeled efficiently,[11],2 months
^18F-FDG,lesions with increased tracer uptake,[12],55 lesions
same,"increase in mean SUVmax, PD",[13]; n = 3,9.8%
same,"percent decrease in mean SUVmax, VGPR",[13]; n = 6,68.8%
same,"percent decrease in mean SUVmax, CR",[13]; n = 9,78.6%
same,"percent decrease in mean SUVmax, PR",[13]; n = 12,43.3%
same,overall sensitivity,[14]; in vivo,92.86%
same,overall specificity,[14]; in vivo,100%
same,skeletal metastatic lesions seen,[14]; of 23,78.26%
same,patients positive for the disease,[14]; of 30,86.66%
same,soft tissue lesions seen,[14]; of 47,100%
same,lung lesions seen,[14]; of 130,90%
same,lesions with uptake,[14]; of 200 lesions,91%
"CCCN(CCC)S(=O)(=O)c1ccc(C(=O)O)cc1 [probenecid, Probenecid]",change in kidney excretion pattern,[15],no significant change
"C=CC(=O)Nc1cc(Nc2nccc(-c3cn(C)c4ccccc34)n2)c(OC)cc1N(C)CCN(C)C [Osimietinib, Osimertinib]",IC50,[16],1800 nM
same,IC50,[17],2 nM
same,IC50,[18],4 nM
O=C([O-])CN(CCN(CC(=O)[O-])Cc1cc(CCC(=O)NCCCCCC(=O)NCCCC[C@H](NC(=O)N[C@@H](CCC(=O)O)C(=O)O)C(=O)O)ccc1[O-])Cc1cc(CCC(=O)O)ccc1[O-].[68Ga+3].[OH3+] [^68Ga-PSMA-11],"detection rate, lymph nodes",[20],99%
same,"detection rate, skeletal metastases",[20],99%
same,"detection rate, soft tissue metastases",[20],85.4%
[^90Y]Y-CHX-A”-DTPA-Bevacizumab,binding in cells,[21],Approximately 32 ± 3%
same,accumulation in tumor,[22],8.2 ± 2.7 % ID/g
"N=C(N)NCc1cccc([131I])c1 [I-131 MIBG, Metaiodobenzylguanidine]",immediate side effect post therapy,[23]; 20 patients,only one patient experienced severe vomiting
same,patients with symptomatic relief,[23]; in vivo,70%
same,progressive disease,[23]; in vivo,9/20
same,partial response,[23]; ~100mCi i.v. per therapy,11/20
same,calcitonin levels remained stable,"[24]; 30.5 to 120 mCi per dose, 1-4 doses",8/13
same,calcitonin levels progressed,[24]; in vivo,5/13
same,regression on repeat mIBG scans,[24]; in vivo,3/12
same,side effects,[24]; in vivo,no reported side effects
[^177Lu]Lu-DOTA-Bevacizumab,binding in cells,[21],Approximately 32 ± 3%
same,accumulation in tumor,[22],8.2 ± 2.7 % ID/g
[^177Lu]Lu-PSMA-617,Grade 3 anemia,[25]; 2/18 patients,11.1%
same,ORR,[25]; 4/14 patients,28.6%
same,best PSA-RR (PSA decline of ≥50%),"[25]; 4/16 patients, median cumulative 11.1 GBq over 1-7 cycles",25%
same,median OS,[25]; 95% CI: 11.5-14.5,13.0 months
"[64Cu+2].[Cl-].[Cl-] [^64CuCl2, 64-copper chloride]","detection rate, lymph nodes",[20],79%
same,"detection rate, skeletal metastases",[20],77.3%
same,"detection rate, soft tissue metastases",[20],80.6%
same,SUVmax,"[26]; first imaging, 2 patients",1.12
same,tolerability,[26]; in vivo,well-tolerated
"CN(CCOc1ccc(C(=O)/C=C/c2ccc(N(C)C)cc2)cc1)CCOc1ccc(C(=O)/C=C/c2ccc(N(C)C)cc2)cc1 [¹¹C-(Chal)2DEA-Me, (2E,2′E)-1,1′-((((methylazanediyl)bis(ethane-2,1-diyl))bis(oxy))bis(4,1-phenylene))bis(3-(4-(dimethylamino)phenyl)prop-2-en-1-one)]",binding affinity,[27],superior binding affinity compared to monomeric counterparts
O=C([O-])CN(CCN(CC(=O)[O-])Cc1cc(CCC(=O)NCCCCCC(=O)NCCCC[C@H](NC(=O)N[C@@H](CCC(=O)O)C(=O)O)C(=O)O)ccc1[O-])Cc1cc(CCC(=O)O)ccc1[O-].[68Ga+3].[OH3+] [^68Ga-PSMA],pelvic lesions detected,[28]; 61 patients,341 lesions
same,extra pelvic distant metastatic lesions detected,[28]; in vivo,237 lesions
same,total lesions detected,[28]; in vivo,578 lesions
N#C[C@@H]1CC(F)(F)CN1C(=O)CNC(=O)c1ccnc2ccc(OCCCN3CCN(C(=O)CN4CCN(CC(=O)[O-])CCN(CC(=O)[O-])CCN(CC(=O)[O-])CC4)CC3)cc12.[68Ga+3] [68Ga-DOTA-FAPI04],stability (RCP) at 4 hrs,[29],96.31%
same,RCP by TLC,"[30]; 0.1M Na citrate, 30 min",98.84±0.7%
same,RCP by TLC,"[30]; 0.1M Na citrate, 1 h",98.27±0.81%
same,RCP by TLC,"[30]; 0.1M Na citrate, 2 h",97.18±1.5%
same,RCP by TLC,"[30]; 50% acetonitrile, 30 min",98.24±0.86%
same,RCP by TLC,"[30]; 50% acetonitrile, 1 h",97.84±0.98%
same,RCP by TLC,"[30]; 50% acetonitrile, 2 h",96.89±1.1%
same,RCP by HPLC,[30]; 30 min,100%
same,RCP by HPLC,[30]; 1 h,100%
same,RCP by HPLC,[30]; 2 h,100%
